Data published in ChEMBL document CHEMBL1121472, “Derivatives of 5-hydroxy-6-methyl-2-aminotetralin” (1980).
Activity calls are given as the source filed them. The calls are words filed in the database; no cut-off is given here.

Assays:
Rattus norvegicus [1] = experiment: Compound was evaluated for rotational uM/kg; type: functional, organism-based
Method in brief: (§1)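 Male Sprague Dawley rats received a unilateral stereotaxic injection of 6-hydroxydopamine hydrobromide (6 μg in 3 μL) into the substantia nigra region (anterior 24, lateral 1.8, vertical 7.0). Drug was then given sc, and contralateral turns were counted over the next 1 h and reported as turns/h at the stated dose.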

Felis catus [2] = experiment: Inhibition of chronotropic response to cardioaccelerator nerve stimulation in the cat; NI denotes no inhibition up to 1.55 uM/kg; type: functional, organism-based
Method in brief: (§2)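 Cats were bilaterally vagotomized and pretreated iv with atropine sulfate (0.2 mg/kg). Right postganglionic cardioaccelerator nerves were placed on bipolar electrodes and stimulated at 2 Hz, 5-ms pulses, for 30 s at 20–25 V. Heart rate was recorded by cardiotachometer, femoral arterial pressure was monitored, and drugs were given iv via a femoral vein catheter. ED50 is in μmol/kg with 95% CL. Blockade was tested with haloperidol 0.1 mg/kg.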

Canis familiaris [3] = experiment: Compound was evaluated for emesis action in dogs, administered subcutaneously; NA denotes inactive; type: functional, organism-based; conditions: Canis lupus familiaris
Method in brief: (§3)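 Five adult mongrel dogs, housed singly with food ad libitum, were given drug solutions sc, and vomiting frequency was counted over 1 h. Three doses of apomorphine hydrochloride (0.08, 0.16, 0.32 μmol/kg) as reference and three of the test compound were compared by a 3 × 3 parallel line bioassay to give relative potency with 95% confidence limits.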

Felis catus [4] = species: Felis catus; experiment: Inhibition of chronotropic response to cardioaccelerator nerve stimulation in the cat; NA denotes inactive; type: functional, organism-based; method in brief: as §2
Felis catus [5] = species: Felis catus; experiment: Inhibition of chronotropic response to cardioaccelerator nerve stimulation in the cat; type: functional; method in brief: as §2
Rattus norvegicus [6] = experiment: Compound was evaluated for rotational behavior in rats and (contralateral turning) circling response were recorded at a dose of 400 umol/Kg; IA=Inactive; type: functional, organism-based
Canis familiaris [7] = experiment: Compound was evaluated for emesis action in dogs, administered subcutaneously; Range is (0.02-0.08); type: functional, Canis lupus familiaris
Rattus norvegicus [8] = experiment: Compound was evaluated for rotational behavior in rats and (contralateral turning) circling response were recorded at a dose of 0.41 umol/Kg; type: functional; method in brief: as §1
Rattus norvegicus [9] = experiment: Compound was evaluated for rotational behavior in rats and (contralateral turning) circling response were recorded at a dose of 14.0 umol/kg; IA = inactive; type: functional, organism-based; method in brief: as §1
Rattus norvegicus [10] = experiment: Compound was evaluated for rotational behavior in rats and (contralateral turning) circling response were recorded at a dose of 11.7 umol/Kg; type: functional; method in brief: as §1
Rattus norvegicus [11] = experiment: Compound was evaluated for rotational behavior in rats and (contralateral turning) circling response were recorded at a dose of 5.85 umol/Kg; type: functional; method in brief: as §1
Felis catus [12] = experiment: Inhibition of chronotropic response to cardioaccelerator nerve stimulation in the cat; NA denotes inactive uM/kg; type: functional, organism-based; method in brief: as §2
Felis catus [13] = experiment: Inhibition of chronotropic response to cardioaccelerator nerve stimulation in the cat at 10 uM/kg; NA denotes inactive; type: functional, organism-based; method in brief: as §2
Canis familiaris [14] = experiment: Compound was evaluated for emesis action in dogs administered subcutaneously; NA denotes inactive; type: functional, organism-based; conditions: Canis lupus familiaris; method in brief: as §3

For `Cc1ccc2c(c1O)CCC(N)C2` (configuration not stated), the Activity (Rattus norvegicus [1]) was “NI” and the ED50 (Felis catus [2]) was “No inhibition”.

With `Cc1ccc2c(c1O)CCC(NC(C)C)C2` (configuration not stated) the Potency ratio (Canis familiaris [3]) was “inactive” and the ED50 (Felis catus [4]) was “inactive”.

For `Br.CCN(CC)C1CCc2c(ccc(C)c2O)C1` (configuration not stated), the ED50 (Felis catus [5]) was 0.48 µmol/kg and the Rotational behavior (Rattus norvegicus [6]) was “inactive”.

For `CN1CCc2cccc3c2[C@H]1Cc1ccc(O)c(O)c1-3` [APOMORPHINE], the ED50 (Felis catus [5]) was 0.022 µmol/kg, the Potency ratio (Canis familiaris [7]) was 0.046 and the Rotational behavior (Rattus norvegicus [8]) was 175.21 turns hr-1.

With `Cc1ccc2c(c1O)CCC(N(C)C)C2` (configuration not stated) the Rotational behavior (Rattus norvegicus [9]) was “inactive”.

Work on `Br.CCCN(CCC)C1CCc2c(ccc(C)c2O)C1` (configuration not stated) yielded an ED50 (Felis catus [5]) of 0.025 µmol/kg, a Rotational behavior (Rattus norvegicus [10]) of 346.86 turns hr-1 and a Rotational behavior (Rattus norvegicus [11]) of 131.43 turns hr-1.

In the case of `CCNC1CCc2c(ccc(C)c2O)C1` (configuration not stated), the ED50 (Felis catus [12]) is reported as “inactive”.

For `CCCNC1CCc2c(ccc(C)c2O)C1` (configuration not stated), the ED50 (Felis catus [13]) was “inactive”.

With `CNC1CCc2c(ccc(C)c2O)C1` (configuration not stated) the ED50 (Felis catus [12]) was “inactive” and the Potency ratio (Canis familiaris [14]) was “inactive”.
